Laboratory results as given in PubChem BioAssay AID493053 (Broad Institute, 2011).
“And” between values parts separate entries of the source, which are not always exact repeats. Equal values may be shown once. The source made the active and inactive calls.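 How the source made its calls: active means signal falling with dose, half-maximal concentration at or below ten times the highest valid dose tested; inconclusive means flat curve with loss between 30% and 70%, or a poor fit; inactive means the rest, including flat or rising curves.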

Tested on: not listed separately
Experiment: Ras-transformed BJeLR cell killing – BJeLR cells, dry powder, set 2, dose response (AID 493053)
Conditions: BJeLR fibroblasts viability, Alamar Blue fluorescence, 48 h; at 48 µM (top of the series)
Procedure, shortened: (§1)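 Buffer or medium: DMEM and M199 growth medium with heat-inactivated fetal bovine serum; incubation: 48-h compound exposure (37 °C, 5% CO2), then ~16-h dye incubation; technique: Alamar Blue fluorescence, 544/590 nm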

SMILES | activity change, negative = viability loss
O=C(c1ccc([N+](=O)[O-])o1)N1CCCN(C(c2ccccc2)c2ccccc2)CC1 | -4.17% (inactive)
Cc1onc(C(=O)N2CCN(C(c3ccccc3)c3ccccc3)CC2)c1C | 15.3% (inactive)
CC(=O)Nc1c(C(=O)N2CCN(C(c3ccccc3)c3ccccc3)CC2)noc1C | 11.2% (inactive)
Cc1onc(C(=O)N2CCN(C(c3ccccn3)c3ccccn3)CC2)c1[N+](=O)[O-] | 9.75% (inactive)
Cc1oc(C)c(C(=O)N2CCN(C(c3ccccc3)c3ccccc3)CC2)c1C | 12.2% (inactive)
Cc1onc(C(=O)N2CCN(C(c3ccncc3)c3ccncc3)CC2)c1[N+](=O)[O-] | 8.19% (inactive)
O=[N+]([O-])c1ccc(CN2CCN(C(c3ccccc3)c3ccccc3)CC2)o1 | 2.87% (inactive)
Cc1ccc(C(=O)N2CCN(C(c3ccccc3)c3ccccc3)CC2)c([N+](=O)[O-])c1 | 14.9% (inactive)
Cc1onc(C(=O)N2CCN(C(c3ccccc3)c3ccccc3)CC2)c1Br | 11.7% (inactive)
Cc1onc(C(=O)N2CCN(C(c3ccccc3)c3ccccc3)CC2)c1NS(C)(=O)=O | 15.2% (inactive)
O=C(c1noc2ccccc12)N1CCN(C(c2ccccc2)c2ccccc2)CC1 | 3.47% (inactive)
Cc1onc(C(=O)N2CCN(C(c3ccccc3)c3ccccc3)CC2)c1N | 10.4% (inactive)
CC(C)c1onc(C(=O)N2CCN(C(c3ccccc3)c3ccccc3)CC2)c1[N+](=O)[O-] | 2.95% (inactive)

Same assay, conditions: BJeLR fibroblasts viability, Alamar Blue fluorescence, 48 h; at 68 µM (top of the series)

SMILES | activity change, negative = viability loss
Cc1cc(C(=O)N2CCN(Cc3ccccc3)CC2)no1 | 4.49% (inactive)
COc1ccccc1N1CCN(C(=O)c2noc(C)c2[N+](=O)[O-])CC1 | -5.96% (inactive)
Cc1onc(C(=O)N2CCOCC2)c1[N+](=O)[O-] | -1.92% (inactive)
Cc1onc(C(=O)NCc2ccc(F)cc2)c1[N+](=O)[O-] | -1.57% (inactive)
CCOC(=O)N1CCN(C(=O)c2noc(C)c2[N+](=O)[O-])CC1 | -2.12% (inactive)

Tested on: BJeLR fibroblasts viability, Alamar Blue fluorescence, 48 h
Experiment: as above
Conditions: not given
Procedure, shortened: as §1

SMILES | AC50
O=C(NCCNC(c1ccccc1)c1ccccc1)c1ccc([N+](=O)[O-])o1 | 39100 nM
Cc1onc(C(=O)N2CCN(Cc3ccccc3)CC2)c1[N+](=O)[O-] | 65300 nM
O=C(c1ccc([N+](=O)[O-])o1)N1CCN(C(c2ccc(F)cc2)c2ccc(F)cc2)CC1 | 50800 nM
Cc1onc(C(=O)N2CCN(C(c3ccc(F)cc3)c3ccc(F)cc3)CC2)c1[N+](=O)[O-] | 183 nM
COc1ccc(C(c2ccc(OC)cc2)N2CCN(C(=O)c3noc(C)c3[N+](=O)[O-])CC2)cc1 | 1570 nM
Cc1onc(C(=O)N2CCN(C(c3ccccc3)c3ccc(Cl)cc3)CC2)c1[N+](=O)[O-] (stereo not drawn) | 129 nM
Cc1onc(C(=O)N2CCN(C(c3ccccc3)c3ccccc3)CC2)c1[N+](=O)[O-] | 2270 nM and 1030 nM
Cc1onc(C(=O)N2CCCN(C(c3ccccc3)c3ccccc3)CC2)c1[N+](=O)[O-] | 773 nM
Cc1onc(C(=O)N2CCN(C(c3ccc(Cl)cc3)c3ccc(Cl)cc3)CC2)c1[N+](=O)[O-] | 71 nM
Cc1onc(C(=O)NCCNC(c2ccccc2)c2ccccc2)c1[N+](=O)[O-] | 21600 nM
